Measurements: ChEMBL document CHEMBL3272137, “Narcotic antagonists. Synthesis and evaluation of some subsituted 1,2,3,4,5,6-hexahydro-1,4:2,6-dimethano-3-benzazocines” (J Med Chem, 1977)
The source made the active and inactive calls. No cut-off for these calls is given here.

What was measured:
[1] = tested on: Mus musculus; assay: Analgesic activity in mouse assessed as inhibition of phenylquinone-induced writhing at 40 mg/kg, sc; type: functional, organism-based; set-up: dose 40 mg/kg
Outline: (§1)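 Given subcutaneously as salts in aqueous solution, with dose expressed as free base.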

[2] = tested on: Mus musculus; assay: Narcotic antagonist activity in mouse assessed as inhibition of oxymorphone-induced straub tail response at 40 mg/kg, sc; type: functional, organism-based; set-up: dose 40 mg/kg; outline: as §1
[3] = tested on: Mus musculus; assay: Toxicity in mouse assessed as convulsion at 80 mg/kg, sc; type: organism-based; set-up: dose 80 mg/kg, route subcutaneous; conditions: in vivo; outline: as §1
[4] = tested on: Mus musculus; assay: Narcotic antagonist activity in sc dosed mouse assessed as inhibition of oxymorphone-induced straub tail response; type: functional
Outline: (§2)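 Given subcutaneously as salts in aqueous solution, with doses expressed as free base. ED50 was derived by probit analysis of dose-response data using at least three dose levels and at least six animals per dose level.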

[5] = tested on: Mus musculus; assay: Narcotic antagonist activity in sc dosed mouse assessed as inhibition of oxymorphone-induced narcosis; type: functional; outline: as §2
[6] = tested on: Rattus norvegicus; assay: Narcotic antagonist activity in sc dosed rat assessed as inhibition of morphine-induced analgesic activity by tail flick test; type: functional; outline: as §2
[7] = tested on: Mus musculus; assay: Analgesic activity in sc dosed mouse assessed as inhibition of phenylquinone-induced writhing; type: functional; outline: as §2
[8] = tested on: Mus musculus; assay: Toxicity in mouse assessed as convulsion at 40 mg/kg, sc; type: organism-based; set-up: dose 40 mg/kg, route subcutaneous; conditions: in vivo; outline: as §1
[9] = tested on: Mus musculus; assay: Toxicity in mouse assessed as depression at 40 mg/kg, sc; type: organism-based; set-up: dose 40 mg/kg, route subcutaneous; conditions: in vivo; outline: as §1
[10] = tested on: Mus musculus; assay: Toxicity in mouse assessed as tremor at 40 mg/kg, sc; type: organism-based; set-up: dose 40 mg/kg, route subcutaneous; conditions: in vivo; outline: as §1

SMILES	inhibition [1]	inhibition [2]	Activity [3]	ED50 [4]	ED50 [5]	ED50 [6]	ED50 [7]	Activity [8]	Activity [9]	Activity [10]
CC12CC3CC(c4ccc(O)cc41)C(C2)N3CC1CCC1 (stereo unspecified)	inactive	inactive	Toxic	–	–	–	–	–	–	–
CCC12CC3CC(c4ccc(O)cc41)C(C2)N3CC1CC1 (stereo unspecified)	Active	–	Toxic	2.24 mg/kg	0.32 mg/kg	0.44 mg/kg	–	–	–	–
CN1C2CC3c4ccc(O)cc4C(C)(C2)CC31 (stereo unspecified)	–	inactive	Toxic	–	–	–	31.8 mg/kg	–	–	–
CC12CC3CC(c4ccc(O)cc41)C(C2)N3CC1CC1 (stereo unspecified)	Active	–	Toxic	0.96 mg/kg	0.63 mg/kg	0.64 mg/kg	–	–	–	–
CCC12CC3CC(c4ccc(O)cc41)C(C2)N3 (stereo unspecified)	–	inactive	Toxic	–	–	–	12.9 mg/kg	Toxic	–	–
CCC12CC3CC(c4ccc(O)cc41)C(C2)N3CC1CCC1 (stereo unspecified)	inactive	–	Toxic	15 mg/kg	5 mg/kg	10 mg/kg	–	Toxic	–	–
C=CCN1CC[C@]23c4c5ccc(O)c4O[C@H]2[C@@H](O)C=C[C@H]3[C@H]1C5 [NALORPHINE]	–	–	–	–	0.58 mg/kg	0.38 mg/kg	0.77 mg/kg	–	–	–
CC(C)=CCN1CC[C@]2(C)c3cc(O)ccc3C[C@H]1[C@H]2C [(+)-PENTAZOCINE]	–	–	–	12 mg/kg	10.1 mg/kg	–	3.7 mg/kg	–	–	–
CC12CC3CC(c4ccc(O)cc41)C(C2)N3CCC1CC1 (stereo unspecified)	inactive	inactive	Toxic	–	–	–	–	–	–	–
CCC12CC3CC(c4ccc(O)cc41)C(C2)N3CCC1CC1 (stereo unspecified)	Active	–	Toxic	> 20 mg/kg	–	> 20 mg/kg	–	–	Toxic	–
C=CCN1C2CC3c4ccc(O)cc4C(CC)(C2)CC31 (stereo unspecified)	–	–	Toxic	8 mg/kg	1 mg/kg	3.3 mg/kg	20 mg/kg	–	–	Toxic
CCC12CC3CC(c4ccc(O)cc41)C(C2)N3C (stereo unspecified)	–	inactive	Toxic	–	–	–	24.3 mg/kg	–	–	–
CN1CC[C@]23c4c5ccc(O)c4O[C@H]2[C@@H](O)C=C[C@H]3[C@H]1C5 [MORPHINE]	–	–	–	–	–	–	0.26 mg/kg	–	–	–
CC12CC3CC(c4ccc(O)cc41)C(C2)N3 (stereo unspecified)	–	–	Toxic	–	–	–	–	–	–	–
